{"source": "paper PMC3135172", "about": "(Cell, 2011)", "key": {"H4K12ac": {"system": "H4K12ac", "test": "Enrichment of H4K12ac in cells cultured in trichostatin A", "type": "cell-based", "details": "Figure S7H"}, "BPTF PHD finger": {"system": "BPTF PHD finger", "test": "Binding of short H3K4me3 peptide in the absence of DNA", "set-up": "species or system human", "details": "Figure S2D"}, "BPTF bromodomain": {"target": "BPTF bromodomain (Homo sapiens, UniProt Q12830)", "type": "binding", "details": "GST-tagged bromodomain, peptide array on modified cellulose scaffold", "in_short": "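Each acetylated peptide sits on a cellulose membrane, e.g. H4 residues 11–25 carrying a single ε-amine acetyl-lysine. […] Control and replicate blots were run. Spots that stained on the blot were retested for binding in solution.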"}, "[1]": {"system": "PHD-bromo module F154A mutant", "test": "FPA of PHD-bromo mutant F154A with histone peptides", "type": "binding, human", "details": "Figure 4B"}, "BPTF bromodomain W91A": {"system": "BPTF bromodomain W91A", "test": "ITC of H4K16ac peptide with BPTF bromodomain mutant W91A", "type": "binding, human", "details": "not reliably quantifiable, Figure 5E"}, "BPTF bromodomain V108A": {"system": "BPTF bromodomain V108A", "test": "ITC of H4K16ac peptide with BPTF bromodomain mutant V108A", "type": "binding, human", "details": "Kd outside of the accurately measurable range, Figure 5D"}, "BPTF bromodomain Y147F": {"system": "BPTF bromodomain Y147F", "test": "ITC of H4K16ac peptide with BPTF bromodomain mutant Y147F", "type": "binding, human", "details": "Kd outside of the accurately measurable range, Figure 5D"}, "BPTF bromodomain D101A": {"system": "BPTF bromodomain D101A", "test": "ITC of H4K16ac peptide with BPTF bromodomain mutant D101A", "type": "binding, human", "details": "not reliably quantifiable, Figure 5E"}}, "data": [{"compound": "CC(/C=C/C(=O)NO)=C\\[C@@H](C)C(=O)c1ccc(N(C)C)cc1", "note": "[trichostatin A]", "values": [{"measurement": "enrichment of H4K12ac mark", "setting": "H4K12ac", "result": "substantial enrichment of the mark"}]}, {"compound": "H3K4me3 peptide: short H3K4me3[1–8] peptide used for the DNA ruler, tested without DNA", "values": [{"measurement": "binding of short peptide without DNA", "setting": "BPTF PHD finger", "result": "bound effectively in the absence of DNA"}]}, {"compound": "unmodified counterpart: unmodified histone H4 peptide, without acetylation [reference compound]", "values": [{"measurement": "SPOT blot interaction / staining", "setting": "BPTF bromodomain", "result": "displayed no detectable signal above background"}]}, {"compound": "H4K16ac: histone H4 peptide (residues 11–25 on the array) acetylated on the ε-amine of lysine 16", "values": [{"measurement": "peptide binding to F154A mutant", "setting": "[1]", "result": "abolishes bromodomain binding of H4K16ac"}, {"measurement": "H4K16ac binding by W91A bromodomain", "setting": "BPTF bromodomain W91A", "result": "more severe loss of affinity"}, {"measurement": "SPOT blot interaction / staining", "setting": "BPTF bromodomain", "result": "reproducible staining"}, {"measurement": "H4K16ac binding by V108A bromodomain", "setting": "BPTF bromodomain V108A", "result": "modest binding deficits"}, {"measurement": "H4K16ac binding by Y147F bromodomain", "setting": "BPTF bromodomain Y147F", "result": "modest binding deficits"}, {"measurement": "H4K16ac binding by D101A bromodomain", "setting": "BPTF bromodomain D101A", "result": "more severe loss of affinity"}]}, {"compound": "H4K20ac: histone H4 peptide (residues 11–25 on the array) acetylated on the ε-amine of lysine 20", "values": [{"measurement": "SPOT blot interaction / staining", "setting": "BPTF bromodomain", "result": "reproducible staining"}]}]}
